# Measured values pooled from the literature.
# Lines come from different studies, so protocols differ.
# Cell line: SW-620
Compound,assay,setting,endpoint,result
Cc1ccc(Cn2cnc3ccc(/C=C/C(=O)NO)cc3c2=O)cc1,"cell growth or viability, SRB",48 h,IC50,1.43 µM
Cn1cc(-c2ccc(-c3cncc(Cl)c3N3CCC4(CCNC4=O)CC3)cc2)cn1,colony formation,"14 days, 3D culture",GI50,0.14 µM
O=C(/C=C/c1ccc2ncn(Cc3ccccc3)c(=O)c2c1)NO,"cell growth or viability, SRB",48 h,IC50,1.52 µM
COc1ccc(C(=O)/C=C/c2cccc(Cl)c2Cl)cc1S(N)(=O)=O,"cell growth or viability, SRB",10 µM,inhibition,147%
CC(=O)Nc1cccc(-n2c(=O)n(C3CC3)c(=O)c3c(Nc4ccc(I)cc4F)n(C)c(=O)c(C)c32)c1,"cell growth or viability, resazurin","50 nM, 72 h",viability,25.7%
COc1ccc(C(=O)/C=C/c2ccccc2Br)cc1S(N)(=O)=O,"cell growth or viability, SRB",10 µM,inhibition,146%
COc1cccc2c1C(=O)c1c(O)c3c(c(O)c1C2=O)C[C@@](O)(C(=O)CO)C[C@@H]3O[C@H]1C[C@H](N)[C@H](O)[C@H](C)O1,"cell growth or viability, MTT",48 h,IC50,2.57 µg/mL
CC[C@H](C)C(=O)O[C@H]1C[C@@H](C)C=C2C=C[C@H](C)[C@H](CC[C@@H]3C[C@@H](O)CC(=O)O3)[C@H]21,"cell growth or viability, SRB",72 h,IC50,0.03 µg/mL
COc1ccc(C(=O)/C=C/c2cccnc2)cc1S(N)(=O)=O,"cell growth or viability, SRB",10 µM,inhibition,87%
COc1cc(Nc2nccc(-c3cnn4nc(OC)ccc34)n2)cc(C(F)(F)F)c1,"cell growth or viability, ATP luminescence",,IC50,0.16 µM
O=C(/C=C/c1ccc2ncn(Cc3ccc(Cl)cc3)c(=O)c2c1)NO,"cell growth or viability, SRB",48 h,IC50,2.57 µM
O=C(O)C[C@H](O)C[C@H](O)/C=C/c1c(C2CC2)nc2ccccc2c1-c1ccc(F)cc1,"cell growth or viability, SRB",72 h,IC50,0.54 µg/mL
O=C(/C=C/c1ccc2c(=O)n(Cc3ccccc3)cnc2c1)NO,"cell growth or viability, SRB",48 h,IC50,1.13 µM
COc1ccc(C(=O)/C=C/c2c(F)cccc2Cl)cc1S(N)(=O)=O,"cell growth or viability, SRB",48 h,GI50,3.6 µM
O=C(/C=C/c1ccc2c(=O)n(Cc3ccc(Cl)cc3)cnc2c1)NO,"cell growth or viability, SRB",48 h,IC50,0.671 µM
S=C([S][Au-][P+](CCCCCC[P+]([Au-][S]C(=S)n1cccn1)(c1ccccc1)c1ccccc1)(c1ccccc1)c1ccccc1)n1cccn1,cell growth or viability,,GI50,4.49 µM
